Structures are written as SMILES.

Among the data in ChEMBL document CHEMBL4513216, “Probing the Open Global Health Chemical Diversity Library for Multistage-Active Starting Points for Next-Generation Antimalarials” (ACS Infect Dis, 2020) are cytotoxicity values, retold here.

This data set can be described thus: Toxicity liver stage against HepG2, at 10uM. The data set is classed as cell-based. Set-up: test concentration 10 uM, cell line HepG2-A16-CD81EGFP. As to conditions: human, HepG2-A16-CD81EGFP cells; read-out: INHIBITION
In short, it runs like this:
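Uninfected HepG2-A16-CD81EGFP cells, 3 × 10^3 per well, 1536-well, plated on prespotted compound at 10 μM final, parasite-free screening media added to match infected plates; puromycin 10 μM positive, DMSO 0.5% negative; run in parallel with 48 h PbLuc assay at 37 °C, 5% CO2; viability by CellTiter-Glo luminescence, normalized to controls.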

On to `c1csc(-c2nc(CN3CCCC3Cn3cncn3)co2)c1` (configuration not stated), for which the cytotoxicity at 10 µM is -11.5%.

Turning to `CC(C)CN1CCC(C(=O)NCCNC(=O)c2ccccc2)CC1`, the cytotoxicity at 10 µM turned out to be 1.22%.

`CCc1cc2cc(OC)c(OC)cc2nc1SCCN1CCCCC1`: the cytotoxicity at 10 µM was -4.82%.

As to `Cc1ccccc1C(C)NC(=O)c1ccc(=O)n(C)c1` (configuration not stated), the cytotoxicity at 10 µM amounted to 4.31%.

As to `CN(C)CCNCC1CCOC(C)(C)C1` (configuration not stated), the cytotoxicity at 10 µM is -9.35%.

As to `CCc1ncc2c(n1)CN(Cc1cc(C)on1)CC2`, the cytotoxicity at 10 µM is -16.7%.

On to `CN(C)C(=O)c1cn[nH]c1C1CCCN1Cc1nccn1C` (configuration not stated), for which the cytotoxicity at 10 µM is -1.08%.

Regarding `CC(=O)N1CCC2(CC1)CC[C@@]1(C(=O)N(C)C)CN(S(C)(=O)=O)C[C@@H]21`, the cytotoxicity at 10 µM was -1.56%.

With `COC(=O)C(C)(C)NC(=O)C1CC(=O)N(CC2CC2)C1` (configuration not stated), the cytotoxicity at 10 µM was -142%.

For the compound `Cc1cc(C)n(C2CCCN(C(=O)c3cccc4c3OCO4)C2)n1` (configuration not stated), the cytotoxicity at 10 µM was -3.88%.

For the compound `CN(C)c1ncc(CN2CCOC(C(=O)Nc3ccccc3)C2)cn1` (configuration not stated), the cytotoxicity at 10 µM is -3.14%.

As for `COCC1CCN(CCCc2cn[nH]c2)CC1`, the cytotoxicity at 10 µM stood at 11.3%.

As for `Cn1ccc(C(=O)NCc2cccc(Cn3ccnc3)c2)cc1=O`, the cytotoxicity at 10 µM is 8.42%.

For `COC(=O)c1cccn1C1CCN(C(=O)c2cc(F)ccc2C)CC1`, the cytotoxicity at 10 µM was -2.13%.

Consider `Cn1ccnc1CN1CCC(Cc2ccccn2)CC1`, for which the cytotoxicity at 10 µM was -10.2%.

On to `O=C(C(c1ccccc1)S(=O)(=O)c1ccccc1)N1CCCCC1` (configuration not stated), for which the cytotoxicity at 10 µM is -6.01%.

On to `CC(C)N1CCCC(Cc2nccnc2Cl)C1` (configuration not stated), for which the cytotoxicity at 10 µM was -3.22%.

Turning to `Cc1nnc2n1CCN(C(C(N)=O)c1ccc(F)cc1)C2` (configuration not stated), the cytotoxicity at 10 µM was -13.5%.

As to `Cc1cccc(CNC2CCCc3c2cnn3C)c1` (configuration not stated), the cytotoxicity at 10 µM was -8.77%.

For `CC(=O)N1CCCC1c1ccc(Br)cn1` (configuration not stated), the cytotoxicity at 10 µM came to 4.29%.

Turning to `Cc1cn2nc(N3CCCN(Cc4noc(C)n4)CC3)sc2n1`, the cytotoxicity at 10 µM amounted to 0.529%.

`CC(C)(C)n1cc(C(=O)NCCN2CCOCC2)c2cccnc21`: the cytotoxicity at 10 µM was 2.14%.

Regarding `O=C(c1cccnc1O)N(CCO)Cc1cc(Br)ccc1F`, the cytotoxicity at 10 µM came out at 6.27%.

With `CN(Cc1cnn(C)c1)C(=O)NC1CCN(Cc2ccccn2)CC1`, the cytotoxicity at 10 µM was -2.35%.

`CCC(C)(C)NC(=O)c1ccc(-c2ccco2)[nH]c1=O`: the cytotoxicity at 10 µM is -15.6%.

Take `COCCc1noc(CN2CCN(c3ccc(OC)cc3)C(=O)C2C)n1` (configuration not stated): the cytotoxicity at 10 µM was 0.296%.

Turning to `COc1cccc(CN2C[C@@H]3COC[C@]3(COCc3ccccn3)C2)c1`, the cytotoxicity at 10 µM was -88.8%.

With `Cc1cc(C(=O)NCc2cccs2)c2c(C3CCCN3)noc2n1` (configuration not stated), the cytotoxicity at 10 µM turned out to be 6.36%.

For `CC(=O)NCCNC(=O)c1sc(-c2ccc(Cl)s2)nc1C`, the cytotoxicity at 10 µM was -1.28%.

Regarding `Cc1c(C(=O)N2CCC3(CCCN(CC4CC4)C3=O)C2)ccn1C` (configuration not stated), the cytotoxicity at 10 µM was -3.92%.

`Clc1ccc(CN2CCc3c(ncn3C3CC3)C2)c2ncccc12`: the cytotoxicity at 10 µM was determined as 14%.

As for `CCN1CCOC(CNCc2ccccc2OCc2ccncc2)C1` (configuration not stated), the cytotoxicity at 10 µM is -8.57%.

As for `CSCCC(=O)NCc1cc2n(n1)CCN(C(=O)N(C)C)C2`, the cytotoxicity at 10 µM is -5.77%.

`CCOC1CCCN(C(=O)c2nn(-c3ccccc3F)cc2O)C1` (configuration not stated): the cytotoxicity at 10 µM was -4.62%.

On to `CC1CCCN(c2nccn3c(=O)[nH]nc23)C1` (configuration not stated), for which the cytotoxicity at 10 µM is 12.1%.

As for `CN(CCCc1nccn1C)c1nccc(-c2cc(C(=O)O)ccn2)n1`, the cytotoxicity at 10 µM is -4.9%.

As to `C=C(C)COc1cccc(C(=O)N(CC)Cc2nccn2C)c1`, the cytotoxicity at 10 µM is -4.69%.

For the compound `Cc1nn(C)c(C)c1CC(C)NC(=O)NCc1ccn(C(C)C)n1` (configuration not stated), the cytotoxicity at 10 µM is -1.54%.

Consider `CCCS(=O)(=O)N1CCN(C(=O)CO)CC1`, for which the cytotoxicity at 10 µM was -1.96%.

With `OC1CCN([C@@H]2CCN(c3nc(-c4ccccc4)no3)C[C@H]2O)CC1`, the cytotoxicity at 10 µM is -9.88%.

For `CCC(C(=O)NCC1CCN(c2cnn(C)c(=O)c2)CC1)n1cccn1` (configuration not stated), the cytotoxicity at 10 µM was 6.01%.

Take `Cc1ccc(NC(=O)CNc2cccc(C(N)=O)c2C)c(C)c1`: the cytotoxicity at 10 µM was 17.6%.

Take `Cc1cc(C)n(CCN(C)c2ccc(-c3nc(C4CC4)no3)cn2)n1`: the cytotoxicity at 10 µM was determined as 6.08%.

For `CC1(C)Cc2nc(C(C)(C)C)ncc2C(NC(=O)CN)C1` (configuration not stated), the cytotoxicity at 10 µM is -6.55%.

As to `CC(=O)N1CCCC(c2ccc(N3CCN(C)CC3)cn2)C1` (configuration not stated), the cytotoxicity at 10 µM was -28.9%.

For the compound `CCc1cnc(NC(=O)NC2CCN(C)CC2)s1`, the cytotoxicity at 10 µM was -5.66%.

`O=S(=O)(c1cc(F)cc(F)c1)N1CCC(Oc2ccc(Cl)cn2)CC1`: the cytotoxicity at 10 µM was -4.63%.

As to `COCCC(=O)N1CCCC1c1nc(O)cc(-c2ccccn2)n1` (configuration not stated), the cytotoxicity at 10 µM was -5.86%.

In the case of `CC(C)OC(=O)N1CCC(Cc2cccc(C(N)=O)c2)C1` (configuration not stated), the cytotoxicity at 10 µM was determined as 7.56%.

For `O=C(NCCn1nc(-n2cncn2)ccc1=O)c1ccc(F)cc1F`, the cytotoxicity at 10 µM is -8.78%.

For `Cc1nnc(N2CCCC2)c(C(N)=O)c1C`, the cytotoxicity at 10 µM is 7.19%.

As to `Cc1cc(C)nc(N2CCC(C(=O)Nc3n[nH]c(C(C)C)n3)CC2)n1`, the cytotoxicity at 10 µM was found to be 4.07%.

Regarding `Cc1noc(C)c1-c1cc(CC2CCN(C(=O)c3cc[nH]n3)C2)ncn1` (configuration not stated), the cytotoxicity at 10 µM was -13.4%.

As to `O=C(NCCSc1ccccc1F)NCc1cccnc1`, the cytotoxicity at 10 µM is -5.31%.

Take `CN(CCc1ccncc1)C(=O)C1CSCN1C(=O)C(C)(C)C` (configuration not stated): the cytotoxicity at 10 µM was -8.2%.

On to `Cc1nc(CN(C)C2CCN(Cc3ccno3)C2)no1` (configuration not stated), for which the cytotoxicity at 10 µM amounted to 2.07%.

On to `CCOC(=O)CN1CCC(C(=O)c2cc(F)ccc2F)CC1`, for which the cytotoxicity at 10 µM was -8.11%.

With `Cc1cccc(NCc2nn(C)c(=O)[nH]2)c1`, the cytotoxicity at 10 µM was found to be 2.6%.

As to `Cc1nn2c(N3CCC(C#N)CC3)cc(-c3ccccc3)nc2c1C`, the cytotoxicity at 10 µM was -8.6%.

For the compound `CN(CCOc1cccc(S(C)(=O)=O)c1)c1ccccc1`, the cytotoxicity at 10 µM worked out at 2.3%.

For `Cc1nc(C2(NCC(=O)NCc3cccs3)CCCCC2)no1`, the cytotoxicity at 10 µM came to 1.17%.

Consider `CNC(=O)[C@@H]1[C@@H](c2ccccc2)CN2CCN(Cc3cccs3)C[C@H]12`, for which the cytotoxicity at 10 µM was found to be 11%.

Take `CCS(=O)(=O)N1CCC(OCCCc2ccccc2)C1` (configuration not stated): the cytotoxicity at 10 µM came out at 8.59%.

As to `Oc1ccc2oc3c(c2c1CN1CCOCC1)CCCC3`, the cytotoxicity at 10 µM was -0.499%.

For `Cn1c2c(c(=O)n1C)CN(S(=O)(=O)c1cccs1)CCC2`, the cytotoxicity at 10 µM amounted to 8.98%.

In the case of `Cc1cc(NCc2cccnc2)n2nc(C)cc2n1`, the cytotoxicity at 10 µM was -0.719%.

For the compound `Cc1cc(C(=O)N2CCCCC2)ccc1NS(C)(=O)=O`, the cytotoxicity at 10 µM is -1.4%.

With `CSCCCN1CC[C@@H](NC(=O)c2cnccn2)[C@H](O)C1`, the cytotoxicity at 10 µM is -14.6%.

Take `O=C(Nc1cccc(N2CCCC2)c1)C1CCCN1c1nccs1` (configuration not stated): the cytotoxicity at 10 µM is -6.08%.

`NC(=O)c1cccnc1N1CCN(c2ncnc3c2CCNC3)CC1`: the cytotoxicity at 10 µM was -3.03%.

Consider `Cc1ccccc1N1CC2(CCN(S(=O)(=O)C3CC3)C2)CC1=O` (configuration not stated), for which the cytotoxicity at 10 µM stood at 3.12%.

On to `Cc1nc[nH]c1CN1C[C@H]2CC[C@@H](C1)N(C(=O)CCc1cnn(C)c1)C2`, for which the cytotoxicity at 10 µM is -14.1%.

For the compound `O=C(c1cc[nH]n1)N1CC[C@@H]2CN(Cc3ccccc3)S(=O)(=O)[C@@H]2CC1`, the cytotoxicity at 10 µM worked out at 4.35%.

With `COc1ccc([C@@H]2CN(C(=O)CS(C)(=O)=O)C[C@H]2NC(C)=O)cc1`, the cytotoxicity at 10 µM came out at 0.541%.

Take `O=C(c1cocn1)N1C[C@@H]2COC[C@]2(COc2cccnc2)C1`: the cytotoxicity at 10 µM is -107%.

In the case of `Cc1cc2n(n1)CC(CNC1CCN(c3ccccn3)CC1)CN2` (configuration not stated), the cytotoxicity at 10 µM is 6.09%.

For the compound `CCc1cnc(CN2CCCC(c3cc(C)[nH]n3)C2)o1` (configuration not stated), the cytotoxicity at 10 µM was found to be 0.503%.

With `CC(NC(=O)NCCCn1cccn1)c1ccc2c(c1)NC(=O)CO2` (configuration not stated), the cytotoxicity at 10 µM is -5.07%.

As to `COc1cc(C)nc(N2CCN(C(=O)CCc3ccsc3)CC2)n1`, the cytotoxicity at 10 µM is 10%.

Turning to `COCC(=O)N1CCC2(CC1)CCN(Cc1ccccn1)C2=O`, the cytotoxicity at 10 µM turned out to be 1.62%.

As to `O=C(COCC(=O)N(c1ccccc1)c1ccccc1)N1CCOCC1`, the cytotoxicity at 10 µM was 1.64%.

Turning to `CC(NCCn1c(=O)oc2ccccc21)c1ccccn1` (configuration not stated), the cytotoxicity at 10 µM was -7.1%.

Regarding `CCCn1cc(C(=O)NC(CC(=O)O)c2ccccc2F)c(C)n1` (configuration not stated), the cytotoxicity at 10 µM was -43.9%.

In the case of `CCc1nc(C2CCCN(C(=O)c3cnn(CC)c3)C2)no1` (configuration not stated), the cytotoxicity at 10 µM amounted to 4.16%.

Turning to `Cc1cc(C)n(-c2ccccc2NC(=O)NCCS(=O)(=O)CC(C)C)n1`, the cytotoxicity at 10 µM is -3.92%.

Take `O=C(Cc1ccc2c(c1)OCO2)N1CCCN(c2ccccc2)CC1`: the cytotoxicity at 10 µM is -2.84%.

As to `c1ccc(CO[C@@H]2CO[C@@]3(CCN(Cc4ccccn4)C3)C2)nc1`, the cytotoxicity at 10 µM is -9.62%.

`Cc1nnc(C2Cc3ccccc3CN2Cc2nc(C(C)C)no2)o1` (configuration not stated): the cytotoxicity at 10 µM was -22%.

With `NC(=O)C1CCN(C(=O)NCCOc2ccc3c(c2)CCC3)CC1`, the cytotoxicity at 10 µM was -7.07%.

Turning to `Cc1cc2nc(CO[C@H]3CN(C)C[C@H]3F)[nH]c2cc1C`, the cytotoxicity at 10 µM worked out at 2.78%.

Consider `CCc1cnc2c(c1Nc1ccc(OC)cc1)c(=O)n(C)c(=O)n2C`, for which the cytotoxicity at 10 µM came to 4.26%.

With `Cn1cc(NC(=O)C2CC(=O)N(c3n[nH]c4cccc(F)c34)C2)cn1` (configuration not stated), the cytotoxicity at 10 µM was found to be 4.59%.

For the compound `CNC(=O)C1Cn2ccnc2C2(CCN(Cc3ccncc3)CC2)O1` (configuration not stated), the cytotoxicity at 10 µM was -74.9%.

As for `COc1ccc(C(=O)Nc2ccccc2-c2ccc(=O)n(C)n2)nn1`, the cytotoxicity at 10 µM was determined as 2.18%.

As for `COc1ccccc1C1CCCN1CC(=O)N1CCC(C(N)=O)CC1` (configuration not stated), the cytotoxicity at 10 µM is -24.8%.

As to `CCc1nnc2n1CCN(C(=O)Cc1nc(-c3ccco3)oc1C)C2`, the cytotoxicity at 10 µM was 1.19%.

Turning to `CCN(Cc1nc(C)no1)C(=O)C1CC(=O)N(Cc2ccccn2)C1` (configuration not stated), the cytotoxicity at 10 µM is 4.78%.
